According to ChEMBL document CHEMBL1139422, “Design, synthesis and biological evaluation of novel compounds with conjugated structure as anti-tumor agents” (Bioorg Med Chem, 2008):
Active and inactive are the calls of the source. The rule behind the calls is not given here.

Columns and labels:
A549 = assay: Antiproliferative activity against human A549 cells after 48 hrs by MTT assay; assay type: functional, cell-based; conditions: A549, 48 h
Procedure, shortened: (§1)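 Cells seeded at 4000/well; compounds (10 mg/mL DMSO stock, diluted in medium) added 24 h after seeding, in duplicate. Incubation 48 h at 37 °C, 5% CO2. MTT (20 µL of 5 mg/mL in PBS) then added for 4 h at 37 °C, and the signal read at 570 nm.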

U-937 [1] = assay: Induction of p21waf1/CIP1 expression in human U937 cells after 24 hrs by Western blot analysis; assay type: functional, cell-based
Procedure, shortened: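 U937 cells were treated for 24 h. Total protein extracts (50 µg) were run on a 15% polyacrylamide gel and blotted for p21 (1:500), with tubulin as the loading control.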

[2] = molecular target: T1, Protein deacetylase HDAC6 (Homo sapiens) (UniProt Q9UBN7); assay: Inhibition of HDAC6 in human U937 cells assessed as induction of alpha-tubulin acetylation after 24 hrs by Western blot analysis; assay type: cell-based; conditions: U-937
T1 sequence (whole entry): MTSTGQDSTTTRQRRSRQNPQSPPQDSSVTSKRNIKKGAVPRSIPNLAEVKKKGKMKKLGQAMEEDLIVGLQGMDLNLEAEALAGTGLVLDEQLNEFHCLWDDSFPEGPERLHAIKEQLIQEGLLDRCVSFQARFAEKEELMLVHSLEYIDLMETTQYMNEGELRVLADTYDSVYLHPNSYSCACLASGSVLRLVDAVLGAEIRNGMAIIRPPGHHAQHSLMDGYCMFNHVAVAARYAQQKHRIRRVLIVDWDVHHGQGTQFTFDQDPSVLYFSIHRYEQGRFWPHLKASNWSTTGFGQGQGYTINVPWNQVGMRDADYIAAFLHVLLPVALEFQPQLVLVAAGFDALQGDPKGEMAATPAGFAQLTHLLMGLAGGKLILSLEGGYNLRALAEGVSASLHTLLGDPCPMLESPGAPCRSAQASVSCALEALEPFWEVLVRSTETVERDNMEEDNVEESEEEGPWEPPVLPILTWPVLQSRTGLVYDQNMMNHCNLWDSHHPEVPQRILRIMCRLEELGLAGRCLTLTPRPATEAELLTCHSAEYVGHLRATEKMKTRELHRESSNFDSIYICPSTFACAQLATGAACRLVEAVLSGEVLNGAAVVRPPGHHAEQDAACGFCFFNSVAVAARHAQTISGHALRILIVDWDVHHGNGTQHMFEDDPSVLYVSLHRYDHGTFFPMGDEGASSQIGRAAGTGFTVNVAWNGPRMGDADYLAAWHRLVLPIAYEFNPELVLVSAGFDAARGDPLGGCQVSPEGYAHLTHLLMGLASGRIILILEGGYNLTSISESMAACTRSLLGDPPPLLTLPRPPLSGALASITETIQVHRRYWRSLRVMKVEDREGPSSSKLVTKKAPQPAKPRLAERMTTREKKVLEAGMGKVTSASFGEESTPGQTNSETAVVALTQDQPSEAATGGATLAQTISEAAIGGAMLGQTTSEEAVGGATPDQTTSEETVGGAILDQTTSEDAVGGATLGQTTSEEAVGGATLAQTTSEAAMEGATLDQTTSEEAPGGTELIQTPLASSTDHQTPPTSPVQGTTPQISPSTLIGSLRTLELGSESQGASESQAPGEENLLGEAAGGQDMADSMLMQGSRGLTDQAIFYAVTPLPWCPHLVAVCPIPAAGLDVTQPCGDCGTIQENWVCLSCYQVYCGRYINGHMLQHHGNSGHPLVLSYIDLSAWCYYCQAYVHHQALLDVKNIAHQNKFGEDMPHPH
Procedure, shortened: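 U937 cells were treated for 24 h. Total protein extract (50 µg) was run on a 10% polyacrylamide gel and blotted for acetylated α-tubulin (1:500), with total ERK as the loading control.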

HCT-116 = assay: Antiproliferative activity against human HCT116 cells after 48 hrs by MTT assay; assay type: functional, cell-based; conditions: HCT-116, 48 h; procedure, shortened: as §1
Histone deacetylase 4 = Histone deacetylase 4 (Homo sapiens, UniProt P56524); assay: Inhibition of human recombinant HDAC4 using Fluor de Lys as substrate by fluorimetric assay
Procedure, shortened: (§2)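 Purified recombinant HDAC1 or HDAC4 was incubated with acetylated-lysine Fluor de Lys substrate, with or without inhibitor. Developer was then added to give the fluorophore, and fluorescence was read. IC50 values are means of at least three experiments. SI is IC50(HDAC1)/IC50(HDAC4).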

HepG2 = assay: Antiproliferative activity against human HepG2 cells after 48 hrs by MTT assay; assay type: functional, cell-based; conditions: HepG2, 48 h; procedure, shortened: as §1
U-937 [3] = assay: Induction of apoptosis in human U937 cells assessed as caspase 3 activation at 5 uM after 24 hrs by FACS analysis; assay type: functional, cell-based
Procedure, shortened: (§3)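 U937 cells were grown in supplemented RPMI at 200,000 cells/mL. Compounds in DMSO were given at 5 µM for 24 h or 30 h, or at 0.5 µM for 28 h. Apoptosis was analysed by FACS. Values are means of independent duplicates.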

PC-3 = assay: Antiproliferative activity against human PC3 cells after 48 hrs by MTT assay; assay type: functional, cell-based; conditions: PC-3, 48 h; procedure, shortened: as §1
Histone deacetylase 1 = Histone deacetylase 1 (Homo sapiens, UniProt Q13547); assay: Inhibition of human recombinant HDAC1 using Fluor de Lys as substrate by fluorimetric assay; procedure, shortened: as §2
U-937 [4] = assay: Cell cycle arrest in human U937 cells assessed as accumulation at G1 phase at 5 uM after 24 hrs by flow cytometry; assay type: functional, cell-based
Procedure, shortened: (§4)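 U937 cells were grown in RPMI with 10% FCS, penicillin/streptomycin, amphotericin-B, 10 mM Hepes and 2 mM glutamine, and held at 200,000 cells/mL. Cells were treated 24 h with compounds in DMSO. 2.5×10^5 cells were resuspended in hypotonic buffer (0.1% Triton X-100, 0.1% sodium citrate, 50 µg/mL PI, RNase A) for 30 min in the dark, then analysed by flow cytometry. Values are means of independent duplicates.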

Homo sapiens = species on record: Homo sapiens; assay: Selectivity index, ratio of IC50 for human recombinant HDAC1 to IC50 for human recombinant HDAC4; procedure, shortened: as §2
U-937 [5] = assay: Cell cycle arrest in human U937 cells assessed as accumulation at S phase at 5 uM after 24 hrs by flow cytometry; assay type: functional, cell-based; procedure, shortened: as §4
U-937 [6] = assay: Induction of monocytic differentiation in human U937 cells assessed as CD14 expression at 5 uM after 30 hrs by FACS analysis; assay type: functional, cell-based
Procedure, shortened: (§5)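 U937 cells were grown in RPMI with 10% FCS, 10 mM Hepes and 2 mM glutamine at 200,000 cells/mL. Compounds in DMSO were given for 30 h (5 µM) or 28 h (0.5 µM). Cells were stained for surface antigen for 30 min at 4 °C in the dark, washed, and resuspended in PBS with propidium iodide. PI-positive cells were excluded from the FACS analysis. Values are means of independent quadruplicates.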

U-937 [7] = assay: Increase in granulocytic differentiation in human U937 cells assessed as CD11c expression at 5 uM after 30 hrs by FACS analysis; assay type: functional, cell-based; procedure, shortened: as §5
U-937 [8] = assay: Induction of apoptosis in human U937 cells assessed as caspase 3 activation at 5 uM after 30 hrs by FACS analysis; assay type: functional, cell-based; procedure, shortened: as §3

Sequence of Histone deacetylase 1 (Q13547 whole entry): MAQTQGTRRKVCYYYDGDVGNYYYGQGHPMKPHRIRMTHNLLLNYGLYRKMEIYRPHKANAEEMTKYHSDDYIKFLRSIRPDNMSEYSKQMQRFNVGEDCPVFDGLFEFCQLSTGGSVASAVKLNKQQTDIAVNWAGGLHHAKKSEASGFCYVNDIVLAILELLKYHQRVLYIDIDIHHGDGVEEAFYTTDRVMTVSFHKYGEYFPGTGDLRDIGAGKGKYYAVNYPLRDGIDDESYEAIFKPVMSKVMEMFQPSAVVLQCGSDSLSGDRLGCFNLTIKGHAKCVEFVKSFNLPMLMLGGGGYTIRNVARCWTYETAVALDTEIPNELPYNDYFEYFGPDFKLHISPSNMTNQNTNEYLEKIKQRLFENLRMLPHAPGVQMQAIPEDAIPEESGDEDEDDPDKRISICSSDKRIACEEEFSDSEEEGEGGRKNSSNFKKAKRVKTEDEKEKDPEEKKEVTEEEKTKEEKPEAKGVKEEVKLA
Sequence of Histone deacetylase 4 (P56524 whole entry): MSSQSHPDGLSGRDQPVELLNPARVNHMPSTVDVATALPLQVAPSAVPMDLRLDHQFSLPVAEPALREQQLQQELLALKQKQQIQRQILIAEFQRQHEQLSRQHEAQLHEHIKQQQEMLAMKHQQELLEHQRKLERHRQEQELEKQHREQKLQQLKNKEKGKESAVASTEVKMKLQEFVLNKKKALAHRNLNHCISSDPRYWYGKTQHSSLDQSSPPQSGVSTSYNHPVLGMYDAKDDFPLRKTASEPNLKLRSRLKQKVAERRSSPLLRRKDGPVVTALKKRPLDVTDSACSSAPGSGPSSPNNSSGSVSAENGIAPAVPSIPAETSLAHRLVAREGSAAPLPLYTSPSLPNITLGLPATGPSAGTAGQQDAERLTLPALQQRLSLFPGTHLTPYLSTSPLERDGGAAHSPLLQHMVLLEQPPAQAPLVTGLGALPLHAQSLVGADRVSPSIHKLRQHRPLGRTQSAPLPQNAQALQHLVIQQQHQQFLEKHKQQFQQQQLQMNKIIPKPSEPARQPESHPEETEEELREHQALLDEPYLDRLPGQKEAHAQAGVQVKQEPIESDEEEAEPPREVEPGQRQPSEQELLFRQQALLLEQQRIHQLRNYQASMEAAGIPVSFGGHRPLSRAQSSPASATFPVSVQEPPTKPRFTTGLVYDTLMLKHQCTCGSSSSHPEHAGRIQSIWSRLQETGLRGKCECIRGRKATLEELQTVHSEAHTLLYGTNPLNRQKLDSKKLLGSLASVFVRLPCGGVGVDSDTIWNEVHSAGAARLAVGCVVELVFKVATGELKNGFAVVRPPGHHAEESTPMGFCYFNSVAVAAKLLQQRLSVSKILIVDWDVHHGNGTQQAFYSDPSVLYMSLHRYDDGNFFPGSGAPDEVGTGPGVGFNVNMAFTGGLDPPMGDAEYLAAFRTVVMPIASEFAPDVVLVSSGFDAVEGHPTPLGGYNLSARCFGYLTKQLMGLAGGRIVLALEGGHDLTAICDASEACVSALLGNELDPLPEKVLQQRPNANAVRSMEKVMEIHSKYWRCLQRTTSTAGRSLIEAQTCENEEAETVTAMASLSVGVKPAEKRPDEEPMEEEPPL

Row | Compound | IC50 (A549) [µM] | Activity (U-937 [1]) | Activity [2] | IC50 (HCT-116) [µM] | IC50 (Histone deacetylase 4) [µM] | IC50 (HepG2) [µM] | Activity (U-937 [3]) | IC50 (PC-3) [µM] | IC50 (Histone deacetylase 1) [µM] | Activity (U-937 [4]) | Ratio IC50 (Homo sapiens) | Activity (U-937 [5]) | Activity (U-937 [6]) | Activity (U-937 [7]) | Activity (U-937 [8])
1 | O=C(/C=C/c1ccc(/C=C/C(=O)c2cccc(Cl)c2)o1)NO | 18.9 | Active | Active | 1.51 | 12.9 | 54.5 | Active | 9.6 | 12.6 | Active | 1 |  |  |  | 
2 | O=C(NO)c1ccc(/C=C/c2ccc3c(c2)OCO3)o1 | 63.6 |  |  | 4.98 | 85.6 | 33.6 |  | 45.9 | 29.6 |  | 0.34 |  |  |  | 
3 | CC(=O)O[C@H]1C(=O)[C@@]2(C)[C@H]([C@H](OC(=O)c3ccccc3)[C@]3(O)C[C@H](OC(=O)[C@H](O)[C@@H](NC(=O)c4ccccc4)c4ccccc4)C(C)=C1C3(C)C)[C@]1(OC(C)=O)CO[C@@H]1C[C@@H]2O [PACLITAXEL] | 13.1 |  |  |  |  | 0.62 |  | 2.73 |  |  |  |  |  |  | 
4 | Nc1ccccc1NC(=O)c1ccc(CNC(=O)OCc2cccnc2)cc1 [ENTINOSTAT] |  |  |  | 27.5 |  | 60.1 |  | 59.1 |  |  |  |  |  |  | 
5 | COc1ccc2cc(C(=O)/C=C/c3ccc(/C=C/C(=O)NO)o3)ccc2c1 |  | Active | Active | 2.06 | 4.04 | 6.22 | Active | 36.3 | 11 |  | 2.7 | Active |  |  | 
6 | O=C(/C=C/c1ccc(/C=C/C(=O)c2cc(Cl)ccc2Cl)o1)NO | 27.1 | Active | Active | 4.12 | 4.31 | 48.3 |  | 24.7 | 4.72 | Active | 1.1 |  |  |  | 
7 | Cc1ccc(C(=O)/C=C/c2ccc(/C=C/C(=O)NO)o2)cc1 | 48.6 |  |  | 0.54 | 1.1 | 16 | Active | 16 | 13.2 |  | 11.9 | Active |  |  | 
8 | O=C(NO)c1ccc(/C=C/c2ccccc2O)o1 | 79.2 |  |  | 5.1 | 74.2 | 54 |  | 91.3 | 47.1 |  | 0.63 |  | inactive | Active | Active
9 | O=C(/C=C/c1ccc(/C=C/C(=O)c2ccc(Cl)cc2)o1)NO | 98.1 | Active | Active | 2.01 | 6.03 | 6.74 |  | 1.35 | 15.7 | Active | 2.6 |  |  |  | 
10 | O=C(/C=C/c1ccc(/C=C/C(=O)c2ccc(Cl)cc2Cl)o1)NO | 88.1 | Active | Active | 6.73 | 8.19 | 13.5 | Active | 16.2 | 4.29 |  | 0.5 | Active |  |  | 
11 | O=C(/C=C/c1ccc(/C=C/C(=O)c2ccc(F)cc2)o1)NO |  | Active | Active | 2.82 | 7.68 | 12 | Active | 40.1 | 15 | Active | 2 |  |  |  | 
12 | O=C(NO)c1ccc(/C=C/c2cccc(Cl)c2Cl)o1 | 23.6 |  |  | 3.39 | 49.3 | 37.2 |  | 39.2 | 25.3 |  | 0.51 |  |  |  | 
13 | COc1cccc(/C=C/c2ccc(C(=O)NO)o2)c1O |  |  |  |  | 42.8 |  |  | 35.1 | 50.1 |  | 1.17 |  |  |  | 
14 | CC(C)c1ccc(C(=O)/C=C/c2ccc(/C=C/C(=O)NO)o2)cc1 | 56.7 | Active | Active | 0.49 | 4.89 | 35.9 |  | 2.27 | 24.1 | Active | 4.9 |  |  |  | 
